Test results: PubChem BioAssay
Activity calls are given as the source filed them.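 Rule for the calls: active = growth inhibition above 25% in both replicates, a cutoff set 3 SD above the mean; inconclusive = above 25% in only one replicate; inactive = the rest.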

Experiment: S. cerevisiae growth inhibition in permissive medium (OD615), pilot counter-assay for S. cerevisiae lifespan shortening project, permissive growth control (AID 705)
Settings: OD615, 24 h, at 10 µM, hits give high values
In short: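 System – S. cerevisiae with engineered DeaD lifespan system · Buffer or medium – SC raffinose/galactose permissive medium · Schedule – cells pre-grown 4 h, then 24 h compound exposure, 30 °C humidified · Technique – culture turbidity as optical density at 615 nm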

Row | SMILES | growth inhibition
1 | Cc1ccc(NC(=O)c2cc(-c3ccc(C)o3)nc3ccccc23)nc1 | 3.23% (inactive)
2 | CCc1cccc(NC(=O)Cn2cc3c(n2)CCCC3)c1 | -17.8% (inactive)
3 | CCN(CC)C(=O)C1CCCN(c2ncnc3c2cnn3-c2ccc(Cl)cc2)C1 (stereo unspecified) | -7.13% (inactive)
4 | Cc1cccc(NC(=O)CS(=O)(=O)c2cn(C)c3ccccc23)c1 | 1.62% (inactive)
5 | O=C(CN1C(=O)c2ccccc2S1(=O)=O)NCc1ccccc1Cl | -8.21% (inactive)
6 | Cn1cnc2cc(NC(=O)c3ccc(Cl)cc3)ccc21 | 0.595% (inactive)
7 | COC(=O)c1cn(NC(=O)C2CCCO2)c(=O)c2ccccc12 (stereo unspecified) | -21.3% (inactive)
8 | O=C(c1ccc(Cl)s1)N1CCN(c2nc3ccccc3s2)CC1 | 3.6% (inactive)
9 | O=C(Nc1ccc(N2C(=O)C3C4C=CC(C4)C3C2=O)cc1)Nc1nncs1 (stereo unspecified) | -7.11% (inactive)
10 | CNC(=O)c1ccccc1NC(=O)c1c(O)c2c([nH]c1=O)CCCC2 | -17.1% (inactive)
11 | COc1ccccc1CNC(=O)CCn1c(=O)[nH]c2ccsc2c1=O | -21% (inactive)
12 | Cc1ccc(-c2nc3cc(NC(=O)C(C)C)ccc3o2)cc1 | -11.2% (inactive)
13 | COc1ccccc1N1CCN(C(=O)c2cc(C3CC3)on2)CC1 | -9.72% (inactive)
14 | CCCCN(C(=O)c1ccc(Cl)cc1)C1CC2CCC(C1)N2C (stereo unspecified) | -9.97% (inactive)
15 | COc1ccc(OC)c2[nH]c(=O)c(CCNC(=O)C(C)C)cc12 | -3.17% (inactive)
16 | COc1ccccc1S(=O)(=O)Cc1ccc(C(=O)N2CCN(c3ccccn3)CC2)o1 | -6.28% (inactive)
